Screening results from PubChem.
Compounds with a hit are over-represented: about 3.2% of the library has one in this group of screens.
zfTRPN1 agonist = agonists of zebrafish TRPN1 channel; HEK293 zebrafish TRPN1-YFP, Fluo-8 calcium fluorescence; 100% = response to 87 µM carbachol; activation, % at 3 µM; hit rate 0.18% among 220,000;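 active = activation above its plate's cutoff, the mean activation of test wells on that plate plus 3 SD, cut at about 19% in these data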
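System: zebrafish TRPN1-YFP in HEK293 cells / Dosing: 3 µM single point / Timing: dye loading 1 h at 37 °C, then 30 min room temperature / Signal: Fluo-8 calcium fluorescence, excitation 470-495 nm, emission 515-575 nm / Read-out basis: percent activation from peak over basal fluorescence ratio, control-normalized / Control set: high carbachol 87 µM, low DMSO alone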
CHO parental Ca = signal in parental CHO cells, OX1R antagonist counter-screen; parental CHO-K1, ATP-induced calcium, Fluo-8 fluorescence; inhibition, % at 5.6 µM; hit rate 0.63% among 330,000;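 active = inhibition above that plate's mean sample inhibition plus 3 SD, cut at about 26% in these data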
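Test system: parental CHO cells; detection: calcium-sensitive Fluo-8 fluorescence; evaluation: percent inhibition of calcium signal; also added: ATP as calcium-mobilizing challenge; repeats: one well per compound; control set: ATP-challenged DMSO wells low, unchallenged DMSO wells high; compound: single nominal dose of 5.6 µM per compound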
OX1R antag-1 = antagonists of human orexin 1 receptor (OX1R); O43613; OX1R-expressing cells, FRET antagonist read-out; inhibition, % at 6.6 µM; hit rate 1.8% among 330,000; in the data active = inhibition mostly above about 38%, no sharp cut-off; inactive = mostly below about 40%
Target sequence (O43613 whole entry, looked up): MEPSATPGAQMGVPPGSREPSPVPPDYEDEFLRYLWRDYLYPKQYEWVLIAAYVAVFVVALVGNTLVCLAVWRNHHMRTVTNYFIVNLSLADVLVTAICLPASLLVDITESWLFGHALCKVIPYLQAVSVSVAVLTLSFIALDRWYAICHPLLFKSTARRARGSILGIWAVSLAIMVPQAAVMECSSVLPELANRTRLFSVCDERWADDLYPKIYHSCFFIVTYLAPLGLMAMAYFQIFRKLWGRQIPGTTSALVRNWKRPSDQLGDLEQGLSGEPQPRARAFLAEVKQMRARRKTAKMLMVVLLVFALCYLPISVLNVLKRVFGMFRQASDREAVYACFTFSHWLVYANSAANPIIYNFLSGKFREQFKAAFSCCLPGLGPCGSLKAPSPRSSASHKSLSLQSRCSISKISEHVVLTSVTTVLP
OX1R antag-2 = human HCRTR1 antagonism | O43613 | inhibition, % at 5 µM | AID 434989 | CHO/OX1R cells, Fluo-8 calcium fluorescence, orexin A | hit rate 0.43% among 330,000;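 active = inhibition above its plate's threshold, mean inhibition of all tested compounds on the plate plus 3 SD, cut at about 37% in these data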
GPR7 antag = antagonists of human GPR7 (neuropeptides B/W receptor 1); P48145; GPR7-expressing cells, fluorescence antagonist assay; inhibition, % at 4.4 µM; hit rate 1.1% among 290,000; AID 1861; in the data active = inhibition above about 16%, passing the limit was not always enough;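 also: cells stimulated with the agonist NPW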
TRPML3 ag = human mucolipin-3 channel agonism | HEK293 TRPML3-YFP, Fluo-8 calcium fluorescence; 100% = the carbachol control signal | activation, % at 3 µM | hit rate 0.29% among 220,000;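 active = activation above its plate's cutoff, the mean activation of the plate's test wells plus 3 SD, cut at about 12% in these data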
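Test system: HEK293 cells stably carrying human TRPML3-YFP; Doses: single dose, 3 µM final nominal compound, 0.3% DMSO final; Schedule: dye loading 1 h 37 °C then 30 min ambient, 125 s read; Technique: Fluo-8 calcium fluorescence; Benchmarks: high control carbachol 87 µM, low control DMSO.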
GPR7 antag conf = human GPR7 antagonism, confirmation assay | inhibition, % at 4.4 µM | GPR7-expressing cells, calcium fluorescence antagonist mode | shares compounds with GPR7 antag | hit rate 52% among 2,400; in the data active = inhibition above about 24%;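 also: stimulated with the GPR7 agonist NPW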
MCHR1 antag = MCHR1 (human) antagonism in GPR7 counter-screen; MCHR1-expressing cells, fluorescence antagonist assay; shares compounds with GPR7 antag; AID 2148; inhibition, % at 4.4 µM; hit rate 62% among 2,400; in the data active = inhibition above about 22%
Numbers stand for hits; - = inactive; . = no result shown.

SMILES | zfTRPN1 agonist | CHO parental Ca | OX1R antag-1 | OX1R antag-2 | GPR7 antag | TRPML3 ag | GPR7 antag conf | MCHR1 antag
CCOc1cc(CNn2cn[nH]c2=S)cc(Cl)c1OCc1ccccc1F | - | - | - | - | - | - | . | .
CC(C)c1nc(SCC(=O)c2c[nH]c3ccccc23)n[nH]1 | - | - | - | - | 33 | - | - | -
C#CCOc1ccc(C2C3=C(COC3=O)Nc3cc4c(cc32)OCO4)cc1OC (stereo unspecified) | - | . | . | . | - | - | . | .
C=CCc1cccc([C@@H]2[C@@H](C)CC[C@H]3C(=O)N4[C@@H](c5cc(OC)c(OC)c(OC)c5)c5[nH]c6ccccc6c5C[C@H]4C(=O)N23)c1 | - | - | - | - | 33 | - | - | -
O=C(CSc1ccccc1)Nc1ccc2c(c1)C(=O)NC2=O | . | - | - | - | 26.6 | . | 37.0 | 36.0
COc1ccccc1C(=O)N(CCC1CCCN1C)c1nc2ccccc2s1 (stereo unspecified) | - | - | - | - | 23.8 | - | 25.6 | -
Cc1nn(-c2ccccc2)c(Cl)c1/C=N/NC(=O)OC(C)(C)C | - | - | - | - | - | - | . | .
O=C(Nc1ccc(Cl)cc1)N1CCCN(Cc2ccc(F)cc2)C1 | - | - | - | - | 88 | - | 43 | 42
OCCNc1ncnc2c1c(-c1ccccc1)c(-c1ccccc1)n2Cc1ccco1 | - | - | - | - | - | - | . | .
Clc1cccc(CON/C=N/c2ncnc3sccc23)c1 | - | - | 82 | - | 37 | - | - | 40
CCCCNC(=O)CN1C(=O)C(CC)Oc2ccc(Cl)cc21 (stereo unspecified) | - | - | - | - | 28 | - | - | 25
CCc1ccc(NC(=O)CSc2ccc(-c3sc(C)nc3C)nn2)cc1 | . | - | - | - | 31 | . | 41 | 76
COCCNC(=O)C(c1ccc(F)cc1)N(CCOC)C(=O)CCC(=O)Nc1ccccn1 (stereo unspecified) | . | - | - | - | - | . | . | .
CCn1c(CNC(=O)c2ccccc2F)cc2cc(C)ccc21 | . | . | . | . | - | . | . | .
NC(=O)c1oc2ccccc2c1NC(=O)c1ccc(F)cc1 | - | - | - | - | - | - | . | .
O=C(Nc1cccc2ccccc12)/C(=C/c1cccc([N+](=O)[O-])c1)NC(=O)c1cccs1 | - | - | - | - | - | - | . | .
CC(C)(O)C#Cc1ccc(CN2CCN(CCc3ccccc3)C(CCO)C2)s1 (stereo unspecified) | - | - | - | - | - | - | . | .
CCn1nnnc1SCC(=O)c1cc(Cl)ccc1OC | - | - | - | - | - | - | . | .
CCCCN1C(=O)c2cccc3cc(O)cc(c23)C1=O | . | - | - | - | . | . | . | .
Cc1ccc(SCC(=O)Nc2ccc(N3CCN(C)CC3)c(F)c2)c(C)c1 | - | - | - | - | 38 | - | - | -
CC(=O)Nc1ccc(C(=O)OCC(=O)Nc2ccccc2F)cc1 | - | - | - | - | - | - | . | .
CSCCC(NC(=O)c1ccco1)C(=O)OC(C)C(=O)NC(=O)NC1CCCCC1 (stereo unspecified) | 121 | - | - | - | 29 | 62 | - | 48
NC(=O)N/N=C/c1coc2ccc(O)cc2c1=O | - | - | - | - | 21 | - | - | -
NC(=Nc1ccccc1)Nc1ccccc1 | . | 41.6 | - | - | 101.0 | . | 98.1 | 108.0
NC(=O)N/N=C/c1ccccc1OCC(=O)NCc1ccccc1 | - | - | - | - | - | - | . | .
SMILES | zfTRPN1 agonist | CHO parental Ca | OX1R antag-1 | OX1R antag-2 | GPR7 antag | TRPML3 ag | GPR7 antag conf | MCHR1 antag
Cc1[nH][nH]c(=O)c1C(c1ccc(-c2cccc(C(=O)O)c2)o1)c1c(C)[nH][nH]c1=O | - | - | - | - | - | - | . | .
CN(CC(=O)NCc1ccc(F)cc1)S(=O)(=O)c1cccc2nsnc12 | - | - | - | - | - | - | . | .
O=C(c1ccccc1)c1ccc(Sc2ccc([N+](=O)[O-])cc2)cc1 | - | - | - | - | 21.7 | - | - | 52.9
CN1CCN(c2ccc(Cl)cc2NC(=O)c2cccc(S(=O)(=O)N(C)C)c2)CC1 | - | - | - | - | 24 | - | - | -
COCCNC(=S)Nc1ccc(S(=O)(=O)Nc2ncccn2)cc1 | - | - | - | - | 25 | - | - | -
FC(F)(F)c1cccc(-c2nc3nc(Cl)c(Cl)nc3[nH]2)c1 | 32 | 38 | 40 | - | 25 | 14 | 37 | 48
CCCC(=O)Nc1cccc(-c2cn3cccnc3n2)c1 | - | - | - | - | 67.9 | - | - | -
CCn1c(=O)c(C(=O)Nc2ccccc2)c(O)c2ccccc21 | . | - | - | - | - | . | . | .
CN(C)CCCNC(=O)c1ccc(-c2nc(-c3ccc(Cl)cc3)cs2)cc1 | - | - | - | - | 41 | - | 91 | 92
COC(=O)CSc1nc(N)c(C#N)c(CC(C)C)c1C#N | - | - | - | - | 26 | - | - | -
N/C(=N\OC(=O)c1cccc(Cn2cc(C(F)(F)F)ccc2=O)c1)c1ccc(Cl)cc1 | - | - | - | - | - | - | . | .
CN1CCN(c2ccc(Cl)cc2NC(=O)/C=C/c2cccc(F)c2)CC1 | - | - | - | - | 27 | - | 43 | 28
CCn1c(CNc2ccc(Cl)cc2)nnc1SCCN1CCCCC1 | - | - | - | - | . | - | . | -
COC(=O)c1ccc(-n2nnnc2SCc2ccccc2OC)cc1 | - | - | - | - | 38 | - | 37 | 61
COc1ccc(OCC(=O)Nc2ccc3c(c2)C(=O)NC3=O)cc1 | . | - | - | - | 28.7 | . | 25.7 | -
O=C(CCN1C(=O)S/C(=C\c2cccs2)C1=O)NC1=NCCS1 | - | - | - | - | - | - | . | .
COC(=O)CSc1nnc(-c2ccc(S(=O)(=O)N3CCCC3)cc2)o1 | . | - | - | - | - | . | . | .
CC1(C)Oc2cc(N)c([N+](=O)[O-])cc2O1 | - | - | - | - | - | - | . | .
COc1ccc(NC(=S)NC(=O)c2cncc(Br)c2)cc1 | . | - | - | - | . | . | . | .
COc1ccccc1NC(=O)C1CCCN(S(=O)(=O)c2cccc3nsnc23)C1 (stereo unspecified) | - | - | - | - | - | - | . | .
NS(=O)(=O)c1ccc(CCNC(=O)COC(=O)C2CCC2)cc1 | . | - | - | - | 38 | . | - | -
Cc1nnc(N/N=C/c2c[nH]c3ccccc23)[nH]c1=O | - | - | - | - | 29 | - | - | -
COc1ccc(S(=O)(=O)N(CC(=O)O)Cc2ccccc2)cc1OC | - | - | - | - | - | - | . | .
COc1ccc(Cl)cc1NC(=O)CNc1ccccc1CN(C)C1CCCCC1 | - | - | - | - | 27 | - | 35 | 47
